This note sets out measurements from ChEMBL document CHEMBL3232764, “Influence of the adamantyl moiety on the activity of biphenylacrylohydroxamic acid-based HDAC inhibitors” (Eur J Med Chem, 2014).

The source made the active and inactive calls. The calls are words filed in the database; no cut-off is given here. Where only a bound is given, the exact number is not on record here.

Histone deacetylase 2, sequence (Q92769 whole entry): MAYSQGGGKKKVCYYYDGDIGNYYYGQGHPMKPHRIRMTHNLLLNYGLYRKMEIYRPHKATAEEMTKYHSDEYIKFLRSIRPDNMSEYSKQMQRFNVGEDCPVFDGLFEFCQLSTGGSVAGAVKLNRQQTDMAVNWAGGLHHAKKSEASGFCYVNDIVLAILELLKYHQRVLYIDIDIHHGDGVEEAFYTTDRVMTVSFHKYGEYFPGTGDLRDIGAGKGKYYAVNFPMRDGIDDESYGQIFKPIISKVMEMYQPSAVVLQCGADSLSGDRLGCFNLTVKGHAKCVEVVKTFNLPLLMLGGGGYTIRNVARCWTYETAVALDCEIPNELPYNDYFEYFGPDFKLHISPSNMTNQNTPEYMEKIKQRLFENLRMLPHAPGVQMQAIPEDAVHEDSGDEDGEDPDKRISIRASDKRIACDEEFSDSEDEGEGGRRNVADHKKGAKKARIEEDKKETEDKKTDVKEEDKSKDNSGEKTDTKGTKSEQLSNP

One data set addresses T1, Protein deacetylase HDAC6 (Homo sapiens) (UniProt Q9UBN7).
T1 sequence (whole entry): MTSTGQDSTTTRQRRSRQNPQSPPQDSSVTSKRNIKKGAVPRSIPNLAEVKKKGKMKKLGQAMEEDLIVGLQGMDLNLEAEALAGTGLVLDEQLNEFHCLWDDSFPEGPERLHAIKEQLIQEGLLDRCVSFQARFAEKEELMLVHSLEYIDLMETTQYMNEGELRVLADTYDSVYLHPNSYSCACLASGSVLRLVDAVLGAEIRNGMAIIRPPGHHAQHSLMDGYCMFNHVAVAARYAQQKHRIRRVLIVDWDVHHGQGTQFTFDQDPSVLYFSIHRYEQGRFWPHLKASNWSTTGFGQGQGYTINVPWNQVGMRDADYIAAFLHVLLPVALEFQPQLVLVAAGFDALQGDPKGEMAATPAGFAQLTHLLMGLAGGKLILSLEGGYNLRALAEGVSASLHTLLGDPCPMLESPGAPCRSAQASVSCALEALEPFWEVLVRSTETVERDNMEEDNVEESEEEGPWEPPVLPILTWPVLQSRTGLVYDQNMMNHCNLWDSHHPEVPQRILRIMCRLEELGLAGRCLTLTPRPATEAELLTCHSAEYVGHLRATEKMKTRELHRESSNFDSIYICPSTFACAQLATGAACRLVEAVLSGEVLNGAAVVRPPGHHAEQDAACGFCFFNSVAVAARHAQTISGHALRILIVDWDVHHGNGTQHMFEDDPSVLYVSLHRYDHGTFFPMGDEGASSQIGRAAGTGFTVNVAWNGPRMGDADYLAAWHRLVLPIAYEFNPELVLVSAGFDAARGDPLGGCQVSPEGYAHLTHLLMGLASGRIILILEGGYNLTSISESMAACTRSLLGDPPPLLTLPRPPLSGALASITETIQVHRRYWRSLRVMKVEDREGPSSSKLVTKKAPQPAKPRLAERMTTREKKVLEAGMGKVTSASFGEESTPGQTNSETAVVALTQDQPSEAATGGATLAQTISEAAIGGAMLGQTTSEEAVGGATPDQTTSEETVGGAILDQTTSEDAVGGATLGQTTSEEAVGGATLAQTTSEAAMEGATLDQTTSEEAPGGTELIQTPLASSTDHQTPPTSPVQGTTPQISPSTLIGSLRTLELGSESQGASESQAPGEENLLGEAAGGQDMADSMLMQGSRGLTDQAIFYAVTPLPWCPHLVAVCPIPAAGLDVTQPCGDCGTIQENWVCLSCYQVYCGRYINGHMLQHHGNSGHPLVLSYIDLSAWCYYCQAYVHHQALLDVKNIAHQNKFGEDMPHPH
The data set can be described thus: Inhibition of HDAC6 in human IGROV1 cells assessed as increase in tubulin acetylation at IC80 after 4 to 24 hrs by Western blot analysis. The note with it: IGROV-1. The format is cell-based. Summed up:
(§1)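 Cells treated with various concentrations of HDAC inhibitors, collected, lysed and analysed by Western blotting.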
Background: Immunoblotting shows a protein as a band on a membrane.
With `COc1ccc(-c2ccc(/C=C/C(=O)NO)cc2)cc1C12CC3CC(CC(C3)C1)C2`, the result was inactive.

Test system in a further data set: not listed separately
The data set can be described thus: Cell cycle arrest in human IGROV1 cells assessed as accumulation at G2/M phase at IC80 after 24 hrs by propidium iodide staining-based flow cytometry (reference value: 13.21%). The format is functional. Conditions: IGROV-1. An outline of the steps: (§2)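 Cell-cycle distribution in IGROV-1 cells read by flow cytometry of propidium iodide–stained cells.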
(In flow cytometry, cells or beads pass a laser one at a time.)
As for `COc1ccc(-c2ccc(/C=C/C(=O)NO)cc2)cc1C12CC3CC(CC(C3)C1)C2`, the Activity amounted to 3.39%.

The next data set has as its target Histone deacetylase 2 (Homo sapiens, UniProt Q92769).
Test: not given
Details: not given
The format is cell-based, HeLa.
As for `COc1ccc(-c2ccc(/C=C/C(=O)NO)cc2)cc1C12CC3CC(CC(C3)C1)C2`, half-maximal inhibition (IC50) was put at 2.3 µM.
As to `O=C(/C=C/c1ccc(-c2cccc(C34CC5CC(CC(C5)C3)C4)c2)cc1)NO`, the IC50 (usually the point on the concentration scale where inhibition reaches its midpoint) is over 10 µM.

Test system in another data set: not listed separately
The data set can be described thus: Antiproliferative activity against p53 defective cis-platinum-resistant human IGROV1/Pt1 cells assessed as growth inhibition after 72 hrs. Conditions: IGROV-1/Pt1, 72 h. The class given is functional, cell-based. Summed up:
(§3)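 Log-phase cells seeded in duplicate in 6-well plates; drug added 24 h after seeding. Cells harvested 72 h after drug exposure and counted with a cell counter. IC50 = drug concentration giving 50% reduction in cell number versus untreated control.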
Consider `COc1ccc(-c2ccc(/C=C/C(=O)NO)cc2)cc1C12CC3CC(CC(C3)C1)C2`, for which the IC50 is 1.8 µM.
For the compound `O=C(/C=C/c1ccc(-c2cccc(C34CC5CC(CC(C5)C3)C4)c2)cc1)NO`, the half-maximal inhibitory concentration (IC50) is 5.7 µM.

The subject of a further data set is IGROV-1. The experiment in a line: Cell cycle arrest in human IGROV1 cells assessed as accumulation at G1 phase at IC80 after 24 hrs by propidium iodide staining-based flow cytometry (reference value: 49.98%). The format is functional.
Details: not given
Summed up:
as §2
Take `COc1ccc(-c2ccc(/C=C/C(=O)NO)cc2)cc1C12CC3CC(CC(C3)C1)C2`: the Activity worked out at 78.46%.

Test system in the next data set: not listed separately
The experiment in a line: cells. The class given is functional, cell-based. Conditions: Homo sapiens, NCI-H460, 72 h.
`COc1ccc(-c2ccc(/C=C/C(=O)NO)cc2)cc1C12CC3CC(CC(C3)C1)C2` showed a 50% inhibitory concentration (IC50) of 1.42 µM.
On the same count and under the same terms, to `O=C(/C=C/c1ccc(-c2cccc(C34CC5CC(CC(C5)C3)C4)c2)cc1)NO` belongs over 10 µM.

The next data set has as its system HCT-116. The experiment in a line: Anticancer activity against human HCT116 cells xenografted in athymic nude Swiss mouse assessed as tumor growth inhibition at 50 mg/kg, po administered once-daily for 5 days a week for 5 weeks starting 3 days post tumor implantation. The format is functional. The note with it: read-out: TGI. Summed up: (§4)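 Female athymic Swiss nude mice given 10⁷ exponentially growing HCT116 cells s.c. in the right flank; tumor lines maintained by serial s.c. fragment passage. Dosing began 3 days after implantation: 50 mg/kg orally, once daily 4–5 days/week for 5 weeks (24 doses total). Compound dissolved in DMSO, diluted in PBS with 5% Cremophor to 10% DMSO final.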
On the technique in general: Xenograft models place foreign cells or tissue in a host animal.
For the compound `COc1ccc(-c2ccc(/C=C/C(=O)NO)cc2)cc1C12CC3CC(CC(C3)C1)C2`, the inhibition in vivo at 50 mg/kg was found to be 60%.

Another data set deals with Mus musculus. The data set can be described thus: Toxicity in athymic nude Swiss mouse xenografted with human HCT116 cells at 50 mg/kg, po administered once-daily for 5 days a week for 5 weeks starting 3 days post tumor implantation. Conditions: in vivo. More on the design: dose 50 mg/kg, route oral. The class given is organism-based, HCT-116. An outline of the steps:
as §4
`COc1ccc(-c2ccc(/C=C/C(=O)NO)cc2)cc1C12CC3CC(CC(C3)C1)C2`: the Activity entry is reported as “Non-toxic”.

A further data set relates to IGROV-1. The experiment in a line: Antiproliferative activity against human IGROV1 cells assessed as growth inhibition after 72 hrs. The format is functional, cell-based. Conditions: IGROV-1, 72 h. An outline of the steps: as §3
For the compound `COc1ccc(-c2ccc(/C=C/C(=O)NO)cc2)cc1C12CC3CC(CC(C3)C1)C2`, the concentration for half-maximal inhibition (IC50) worked out at 0.96 µM.
Turning to `O=C(/C=C/c1ccc(-c2cccc(C34CC5CC(CC(C5)C3)C4)c2)cc1)NO`, the IC50 turned out to be 1.23 µM.

For a further data set, the system named is HCT-116. The experiment in a line: Antiproliferative activity against human HCT116 cells assessed as growth inhibition after 72 hrs. The class given is functional, cell-based. Conditions: HCT-116, 72 h. An outline of the steps:
as §3
As for `COc1ccc(-c2ccc(/C=C/C(=O)NO)cc2)cc1C12CC3CC(CC(C3)C1)C2`, the half-maximal inhibitory concentration (IC50) was 1.3 µM.
On the same count and under the same terms, to `O=C(/C=C/c1ccc(-c2cccc(C34CC5CC(CC(C5)C3)C4)c2)cc1)NO` belongs 10.3 µM.

Another data set concerns IGROV-1. The experiment in a line: Induction of apoptosis in human IGROV1 cells at IC80 after 72 hrs by TUNEL and flow cytometry analysis (reference value: 4%). The class given is functional.
Details: not given
In turn, `COc1ccc(-c2ccc(/C=C/C(=O)NO)cc2)cc1C12CC3CC(CC(C3)C1)C2` displayed an Activity of 42%.

The subject of the next data set is IGROV-1. The data set can be described thus: Cell cycle arrest in human IGROV1 cells assessed as accumulation at S phase at IC80 after 24 hrs by propidium iodide staining-based flow cytometry (reference value: 36.81%).
Details: not given
The class given is functional. An outline of the steps: as §2
Take `COc1ccc(-c2ccc(/C=C/C(=O)NO)cc2)cc1C12CC3CC(CC(C3)C1)C2`: the Activity stood at 18.14%.

Another data set addresses T2, Histone deacetylase 11 (Homo sapiens, UniProt Q96DB2).
T2 sequence (Q96DB2 whole entry): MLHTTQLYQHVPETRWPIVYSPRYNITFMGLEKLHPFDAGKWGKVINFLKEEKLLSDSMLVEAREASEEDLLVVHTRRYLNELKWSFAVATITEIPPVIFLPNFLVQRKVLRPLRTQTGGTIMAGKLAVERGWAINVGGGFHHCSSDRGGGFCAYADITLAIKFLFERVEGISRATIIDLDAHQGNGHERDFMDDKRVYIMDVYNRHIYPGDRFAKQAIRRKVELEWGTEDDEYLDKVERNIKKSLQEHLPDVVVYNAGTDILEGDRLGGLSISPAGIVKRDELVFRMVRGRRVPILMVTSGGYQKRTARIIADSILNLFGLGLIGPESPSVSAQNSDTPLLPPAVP
The experiment in a line: Inhibition of human HDAC11 using fluorogenic tetrapeptide RHKKAc as substrate.
Details: not given
`COc1ccc(-c2ccc(/C=C/C(=O)NO)cc2)cc1C12CC3CC(CC(C3)C1)C2` displayed an IC50 of 77 µM.

The test system of the next data set is IGROV-1. The experiment in a line: Induction of DNA damage in human IGROV1 cells assessed as p53 phosphorylation at Ser15 at 1 to 2 uM after 4 to 48 hrs by Western blot analysis. The format is functional, cell-based.
Details: not given
Summed up: as §1
`COc1ccc(-c2ccc(/C=C/C(=O)NO)cc2)cc1C12CC3CC(CC(C3)C1)C2`: the outcome was Active.
